These results are taken from ChEMBL document CHEMBL2157989, “Synthesis and biological evaluation of antibody conjugates of phosphate prodrugs of cytotoxic DNA alkylators for the targeted treatment of cancer” (J Med Chem, 2012).

Activity calls are given as the source filed them. The calls are words filed in the database; no cut-off is given here.

Series [1] can be described thus: Solubility in ethanol at 1.5 mg sonicated for 45 mins followed by centrifugation for 45 mins by UV/Vis spectroscopy. It counts as physicochemical. As to conditions: 0.75 h. Put shortly: (§1)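 Solid compound (~1.5 mg) in the stated solvent was sonicated 45 min, then centrifuged at 1400g for 45 min. The supernatant concentration was read by UV/vis at 340 nm, using ε = 41500 M⁻¹ cm⁻¹ for the free phenols and 34500 M⁻¹ cm⁻¹ for the phosphate prodrugs (pH 7.0 values).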

Series [2] is described as follows: Solubility in DMSO at 1.5 mg sonicated for 45 mins followed by centrifugation for 45 mins by UV/Vis spectroscopy. Format: physicochemical. Conditions: 0.75 h. In short, it runs like this:
as §1

A short description of series [3]: Solubility in water at 1.5 mg sonicated for 45 mins followed by centrifugation for 45 mins by UV/Vis spectroscopy. Format: physicochemical. As to conditions: 0.75 h. Put shortly: as §1
Series [4] in a line: Solubility in chloroform at 1.5 mg sonicated for 45 mins followed by centrifugation for 45 mins by UV/Vis spectroscopy. As to conditions: 0.75 h. Format: physicochemical. In short, it runs like this:
as §1

The subject of series [5] is Ramos. Description: Cytotoxicity against human Ramos cells assessed as cell survival after 72 hrs by clonogenic assay. It counts as functional, cell-based. Put shortly: (§2)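 Cells were kept in RPMI 1640 with 10% heat-inactivated FBS at 37 °C and 6% CO₂. They were plated at 1000–5000 cells/well and exposed to 0–3 nM test agent for 72 h. Medium was then replaced and colonies grew for 7–10 days in total after plating. Colonies were fixed and stained with 0.2% crystal violet in 10% formalin/PBS, then counted. Surviving fraction = colonies in treated wells / colonies in control wells; IC₅₀ was taken from this.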

Series [6] in a line: Solubility in DMF at 1.5 mg sonicated for 45 mins followed by centrifugation for 45 mins by UV/Vis spectroscopy. It counts as physicochemical. Conditions: 0.75 h. Put shortly:
as §1

Series [7] is described as follows: Solubility in toluene at 1.5 mg sonicated for 45 mins followed by centrifugation for 45 mins by UV/Vis spectroscopy. Format: physicochemical. As to conditions: 0.75 h. Put shortly: as §1
The test system of a further series is HL-60. Description: Cytotoxicity against human HL60 cells assessed as cell survival after 72 hrs by clonogenic assay. Conditions: HL-60, 72 h. It counts as functional, cell-based. In short, it runs like this:
as §2

Series [8] is described as follows: Solubility in ethyl acetate at 1.5 mg sonicated for 45 mins followed by centrifugation for 45 mins by UV/Vis spectroscopy. It counts as physicochemical. Conditions: 0.75 h. In short, it runs like this:
as §1

The nature of series [9]: Solubility in DMA at 1.5 mg sonicated for 45 mins followed by centrifugation for 45 mins by UV/Vis spectroscopy. As to conditions: 0.75 h. Format: physicochemical. In short, it runs like this:
as §1

A short description of series [10]: Solubility in dichloromethane at 1.5 mg sonicated for 45 mins followed by centrifugation for 45 mins by UV/Vis spectroscopy. Format: physicochemical. As to conditions: 0.75 h.
Series [11] is described as follows: Cytotoxicity against human NAMALWA cells assessed as cell survival after 72 hrs by clonogenic assay. As to conditions: NAMALVA. It counts as functional, cell-based. Put shortly:
as §2

The nature of series [12]: Solubility in methanol at 1.5 mg sonicated for 45 mins followed by centrifugation for 45 mins by UV/Vis spectroscopy. Format: physicochemical. Conditions: 0.75 h. In short, it runs like this: as §1
Series [13] can be described thus: Solubility in hexane at 1.5 mg sonicated for 45 mins followed by centrifugation for 45 mins by UV/Vis spectroscopy. It counts as physicochemical. As to conditions: 0.75 h. Put shortly:
as §1

Series [14] in a line: Stability of the compound in 5 % DMA assessed as cyclopropyl ring formation incubated for 1 yr at room temperature at pH 7 by HPLC analysis. As to conditions: buffer, pH 7, 8766 h. Format: physicochemical. In short, it runs like this: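 Phosphate prodrug is stored for one year at room temperature in phosphate buffer containing 5% DMA at pH ~7. Conversion to the ring-closed cyclopropyl form is monitored by HPLC.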

Series [15] in a line: Prodrug activation assessed as enzyme-mediated compound dephosphorylation in presence of calf intestine alkaline phosphatase P7923 at pH 7.4 by HPLC. As to conditions: cattle, isolated protein.
The nature of series [16]: Prodrug activation assessed as enzyme-mediated compound dephosphorylation in presence of canine intestine alkaline phosphatase P8639 at pH 7.4 by HPLC. As to conditions: dog, isolated protein.
Series [17] can be described thus: Prodrug activation assessed as enzyme-mediated compound dephosphorylation in presence of bovine liver alkaline phosphatase P7034 at pH 7.4 by HPLC. As to conditions: cattle, isolated protein.
Series [18] can be described thus: Prodrug activation assessed as enzyme-mediated compound dephosphorylation in presence of rabbit intestine alkaline phosphatase P2256 at pH 7.4 by HPLC. Conditions: isolated protein.
A short description of series [19]: Prodrug activation assessed as enzyme-mediated compound dephosphorylation in presence of bovine intestinal mucosa alkaline phosphatase P7640 at pH 7.4 by HPLC. Conditions: cattle, isolated protein.
A short description of series [20]: Prodrug activation assessed as enzyme-mediated compound dephosphorylation in presence of calf intestine mucosa alkaline phosphatase P79390 at pH 7.4 by HPLC. Conditions: cattle, isolated protein.
Series [21] relates to Ramos. Description: Antitumor activity against human Ramos cells xenografted in CB17 SCID mouse assessed as reduction in tumor growth rate at 75 ug/kg, iv dosed as qdx5 regime starting 7 days post xenograft. Format: functional, organism-based. Put shortly: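 Female CB 17 SCID mice, five weeks old, were given Ramos cells subcutaneously under the right shoulder (5 × 10⁶ cells/mouse in 0.1 mL serum-free medium). Tumors grew 7 days to about 100 mm³. Mice were randomized, six per group. Dosing was 75 μg/kg (drug basis) qd ×5, given intravenously, with phosphate-buffered saline as vehicle control. Tumors were measured in three dimensions twice weekly, with volume = ½(l×w×h); body weight was also taken twice weekly.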

Series [22] can be described thus: Prodrug activation assessed as enzyme-mediated compound dephosphorylation in presence of porcine intestine mucosa alkaline phosphatase P4002 at pH 7.4 by HPLC. Conditions: pig, isolated protein.
The nature of series [23]: Solubility in water containing 5% DMA at 1.5 mg sonicated for 45 mins followed by centrifugation for 45 mins by UV/Vis spectroscopy. It counts as physicochemical. As to conditions: 0.75 h.
Series [24] in a line: Prodrug activation assessed as enzyme-mediated compound dephosphorylation in presence of porcine kidney alkaline phosphatase P4439 at pH 7.4 by HPLC. As to conditions: pig, isolated protein.
Series [25] in a line: Prodrug activation assessed as enzyme-mediated compound dephosphorylation in presence of bovine semen prostatic acid phosphatase P3147 at pH 7.4 by HPLC. As to conditions: cattle, isolated protein.
The nature of series [26]: Prodrug activation assessed as enzyme-mediated compound dephosphorylation in presence of wheat germ acid phosphatase Sigma P3627 at pH 7.4 by HPLC. Conditions: isolated protein.
Series [27] can be described thus: Solubility in water containing 5% DMSO at 1.5 mg sonicated for 45 mins followed by centrifugation for 45 mins by UV/Vis spectroscopy. It counts as physicochemical. Conditions: 0.75 h.
A short description of series [28]: Solubility in water containing 5% THF at 1.5 mg sonicated for 45 mins followed by centrifugation for 45 mins by UV/Vis spectroscopy. It counts as physicochemical. Conditions: 0.75 h.
The nature of series [29]: Solubility in water containing 5% DMF at 1.5 mg sonicated for 45 mins followed by centrifugation for 45 mins by UV/Vis spectroscopy. Format: physicochemical. As to conditions: 0.75 h.
A short description of series [30]: Prodrug activation assessed as enzyme-mediated compound dephosphorylation in presence of human placenta alkaline phosphatase from P3895 at pH 7.4 by HPLC. Conditions: isolated protein.
The nature of series [31]: Solubility in water containing 5% acetone at 1.5 mg sonicated for 45 mins followed by centrifugation for 45 mins by UV/Vis spectroscopy. It counts as physicochemical. Conditions: 0.75 h.
Series [32] is described as follows: Prodrug activation assessed as enzyme-mediated compound dephosphorylation in presence of human semen prostatic acid phosphatase P1649 at pH 7.4 by HPLC. Conditions: isolated protein.
Series [33] in a line: Solubility in water containing 5% dioxane at 1.5 mg sonicated for 45 mins followed by centrifugation for 45 mins by UV/Vis spectroscopy. It counts as physicochemical. As to conditions: 0.75 h.
A short description of series [34]: Prodrug activation assessed as enzyme-mediated compound dephosphorylation in presence of bovine alkaline phosphatase P8361 at pH 7.4 by HPLC. As to conditions: cattle, isolated protein.
Series [35] is described as follows: Prodrug activation assessed as enzyme-mediated compound dephosphorylation in presence of bovine kidney alkaline phosphatase P4653 at pH 7.4 by HPLC. Conditions: cattle, isolated protein.

As for `O=C(CCSSc1ccccn1)Nc1ccc2[nH]c(C(=O)Nc3ccc4[nH]c(C(=O)N5C[C@@H](CCl)c6c5cc(O)c5ccccc65)cc4c3)cc2c1`, the solubility result in series [1] is reported as “Insoluble”; in series [2], “soluble”; in [3] it was “Insoluble”; in [4] it was “Insoluble”; in [6] it was “soluble”; in [7], “Insoluble”. Also, the solubility result in [8] is “Insoluble”; in series [9], “soluble”; in series [10] it was “Insoluble”; in series [12], “Insoluble”; in series [13], “Insoluble”. Besides, the IC50 was determined as 0.05 nM in the series on Ramos [5], 0.05 nM in the series with HL-60 and 0.09 nM in [11].

Consider `CSSCCC(=O)Nc1ccc2[nH]c(C(=O)Nc3ccc4[nH]c(C(=O)N5C[C@H]6CC67C5=CC(=O)c5ccccc57)cc4c3)cc2c1` (stereo partly specified), for which the IC50 with Ramos [5] was 0.015 nM; in the series on HL-60, 0.012 nM; in series [11] it was 0.012 nM.

With `Nc1ccc2[nH]c(C(=O)Nc3ccc4[nH]c(C(=O)N5C[C@@H](CCl)c6c5cc(O)c5ccccc65)cc4c3)cc2c1`, the IC50 in the series on HL-60 stood at 0.03 nM; in series [11] it was 0.005 nM.

For `CC(=O)SCCC(=O)Nc1ccc2[nH]c(C(=O)Nc3ccc4[nH]c(C(=O)N5C[C@@H](CCl)c6c5cc(O)c5ccccc65)cc4c3)cc2c1`, the solubility entry in series [1] is reported as “Insoluble”; in series [2], “soluble”; in series [3], “Insoluble”; in series [4], “Insoluble”; in [6], “soluble”; in series [7], “Insoluble”. The solubility entry in [8] is given as “Insoluble”; in [9], “soluble”; in [10] it was “Insoluble”; in series [12], “Insoluble”; in series [13], “Insoluble”. Further, the values for the IC50 (in the series with Ramos [5]; in the series on HL-60; in series [11]) were 0.047 nM, 0.045 nM and 0.02 nM, respectively.

`CC(C)(S)CCC(=O)Nc1ccc2[nH]c(C(=O)Nc3ccc4[nH]c(C(=O)N5C[C@@H](CCl)c6c5cc(OP(=O)(O)O)c5ccccc65)cc4c3)cc2c1`: the solubility entry is “Insoluble” in [1]; “soluble” in series [2]; “Insoluble” in series [3]; “Insoluble” in series [4]; “soluble” in series [6]; “Insoluble” in [7]. The solubility result in series [23] is “soluble”; in [27], “soluble”; in series [8], “Insoluble”; in series [9], “soluble”; in series [10] it was “Insoluble”; in series [28] it was “soluble”. For the same compound, the solubility entry is reported as “soluble” in series [29]; “soluble” in series [31]; “Insoluble” in series [12]; “soluble” in series [33]; “Insoluble” in series [13]. Also, the Drug degradation in [14] amounted to 3%. The Drug metabolism entry in series [15], in series [16], in series [17], in [18], in [19] and in series [20] was “Active” throughout. Also, the Drug metabolism entry in series [22], in series [24], in series [25], in series [26], in [30] and in series [32] was “Active” each time. In addition, the Drug metabolism entry in series [34] and in series [35] was “Active” throughout. Moreover, in the series on Ramos [21], the result was inactive.

For `O=C(CCS)Nc1ccc2[nH]c(C(=O)Nc3ccc4[nH]c(C(=O)N5C[C@@H](CCl)c6c5cc(OP(=O)(O)O)c5ccccc65)cc4c3)cc2c1`, the solubility result in [1] is recorded as “Insoluble”; in series [2] it was “soluble”; in series [3], “Insoluble”; in series [4], “Insoluble”; in series [6], “soluble”; in series [7] it was “Insoluble”. In addition, the solubility entry in series [23] is “soluble”; in series [27], “soluble”; in [8] it was “Insoluble”; in series [9], “soluble”; in series [10], “Insoluble”; in series [28] it was “soluble”. Moreover, the solubility entry in series [29] is on record as “soluble”; in series [31], “soluble”; in [12], “Insoluble”; in series [33], “soluble”; in [13] it was “Insoluble”. Besides, the Drug degradation in [14] was found to be 3%. Further, the Drug metabolism result in [15], in [16], in series [17], in [18], in [19] and in series [20] was “Active” in each case. Also, the Drug metabolism entry in [22], in series [24], in series [25], in series [26], in [30] and in [32] was “Active” in each case. Further, the Drug metabolism result in series [34] and in series [35] was “Active” each time. The result in the series with Ramos [21] was inactive.

Regarding `O=C(Nc1ccc2[nH]c(C(=O)N3C[C@@H](CCl)c4c3cc(O)c3ccccc43)cc2c1)c1cc2cc([N+](=O)[O-])ccc2[nH]1`, the IC50 came to 0.007 nM with HL-60 and 0.005 nM in [11].

As usually defined, the IC50 is the concentration that gives 50% inhibition.
